According to publication PMC6061410 (Clinical Drug Investigation, 2018):

System: healthy young and healthy elderly subjects
Assay: Safety and tolerability
Type: in vivo, human
Conditions: young
Method in brief: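 Adverse events were recorded by system organ class and preferred term in the treated set. This was 84 healthy young or elderly subjects randomised 3:1 to oral drug or placebo over 14 days, across seven ascending dose groups with a safety review before each escalation. Changes were assessed against the last pre-dose baseline measurement.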

For C[C@@H](Oc1ccc(S(C)(=O)=O)cc1C(=O)N1C[C@@H]2C[C@]2(c2cc(C(F)(F)F)on2)C1)C(F)(F)F [BI 425809], the Gastrointestinal disorders (part 1, 25 mg QD) was 3 (33.3) n (%), the “General disorders and administration site conditions” value (part 1, 25 mg QD) was 0 (–) n (%) and the Headache (part 1, 25 mg QD) was 3 (33.3) n (%). The Infections and infestations (part 1, 25 mg QD) was 2 (22.2) n (%), the Insomnia (part 1, 25 mg QD) was 0 (–) n (%) and the “Musculoskeletal and connective tissue disorders” value (part 1, 25 mg QD) was 0 (–) n (%). For the same molecule, the Nasopharyngitis (part 1, 25 mg QD) was 2 (22.2) n (%), the Nervous system disorder (part 1, 25 mg QD) was 3 (33.3) n (%) and the Ocular discomfort (part 1, 25 mg QD) was 0 (–) n (%). The Psychiatric disorders (part 1, 25 mg QD) was 1 (11.1) n (%), the “Subjects with AEs leading to study discontinuation” value (“Subjects with AEs leading” below) (part 1, 25 mg QD) was 0 (–) n (%) and the “Subjects with investigator-defined drug-related AEs” value (part 1, 25 mg QD) was 6 (66.7) n (%). For the same molecule, the “Total with AEs” value (part 1, 25 mg QD) was 7 (77.8) n (%), the Vision blurred (part 1, 25 mg QD) was 2 (22.2) n (%) and the Dizziness (part 1, 50 mg QD) was 1 (11.1) n (%). For the same molecule, the Eye disorders (part 1, 50 mg QD) was 3 (33.3) n (%), the Gastrointestinal disorders (part 1, 50 mg QD) was 0 (–) n (%) and the “General disorders and administration site conditions” value (part 1, 50 mg QD) was 2 (22.2) n (%). For the same molecule, the Headache (part 1, 50 mg QD) was 3 (33.3) n (%), the Infections and infestations (part 1, 50 mg QD) was 1 (11.1) n (%) and the Insomnia (part 1, 50 mg QD) was 0 (–) n (%). The “Musculoskeletal and connective tissue disorders” value (part 1, 50 mg QD) was 1 (11.1) n (%), the Nasopharyngitis (part 1, 50 mg QD) was 0 (–) n (%) and the Nervous system disorder (part 1, 50 mg QD) was 3 (33.3) n (%). For the same molecule, the Ocular discomfort (part 1, 50 mg QD) was 0 (–) n (%), the Psychiatric disorders (part 1, 50 mg QD) was 0 (–) n (%) and the “Subjects with AEs leading” value (part 1, 50 mg QD) was 0 (–) n (%). For the same molecule, the “Subjects with investigator-defined drug-related AEs” value (part 1, 50 mg QD) was 6 (66.7) n (%), the “Total with AEs” value (part 1, 50 mg QD) was 6 (66.7) n (%) and the Vision blurred (part 1, 50 mg QD) was 1 (11.1) n (%). For the same molecule, the Dizziness (part 1, 75 mg BID) was 2 (22.2) n (%), the Eye disorders (part 1, 75 mg BID) was 2 (22.2) n (%) and the Gastrointestinal disorders (part 1, 75 mg BID) was 0 (–) n (%). For the same molecule, the “General disorders and administration site conditions” value (part 1, 75 mg BID) was 1 (11.1) n (%), the Headache (part 1, 75 mg BID) was 0 (–) n (%) and the Infections and infestations (part 1, 75 mg BID) was 0 (–) n (%). For the same molecule, the Insomnia (part 1, 75 mg BID) was 3 (33.3) n (%), the “Musculoskeletal and connective tissue disorders” value (part 1, 75 mg BID) was 0 (–) n (%) and the Nasopharyngitis (part 1, 75 mg BID) was 0 (–) n (%). The Nervous system disorder (part 1, 75 mg BID) was 2 (22.2) n (%), the Ocular discomfort (part 1, 75 mg BID) was 2 (22.2) n (%) and the Psychiatric disorders (part 1, 75 mg BID) was 3 (33.3) n (%). The “Subjects with AEs leading” value (part 1, 75 mg BID) was 0 (–) n (%), the “Subjects with investigator-defined drug-related AEs” value (part 1, 75 mg BID) was 6 (66.7) n (%) and the “Total with AEs” value (part 1, 75 mg BID) was 6 (66.7) n (%). The Vision blurred (part 1, 75 mg BID) was 0 (–) n (%), the Dizziness (part 1, 75 mg QD) was 3 (33.3) n (%) and the Eye disorders (part 1, 75 mg QD) was 0 (–) n (%). The Fatigue (part 1, 75 mg QD) was 1 (11.1) n (%), the Gastrointestinal disorders (part 1, 75 mg QD) was 2 (22.2) n (%) and the “General disorders and administration site conditions” value (part 1, 75 mg QD) was 1 (11.1) n (%). For the same molecule, the Headache (part 1, 75 mg QD) was 4 (44.4) n (%), the Infections and infestations (part 1, 75 mg QD) was 1 (11.1) n (%) and the Insomnia (part 1, 75 mg QD) was 0 (–) n (%). For the same molecule, the “Musculoskeletal and connective tissue disorders” value (part 1, 75 mg QD) was 1 (11.1) n (%), the Nasopharyngitis (part 1, 75 mg QD) was 1 (11.1) n (%) and the Nervous system disorder (part 1, 75 mg QD) was 5 (55.6) n (%). For the same molecule, the Ocular discomfort (part 1, 75 mg QD) was 0 (–) n (%), the Psychiatric disorders (part 1, 75 mg QD) was 0 (–) n (%) and the “Subjects with AEs leading” value (part 1, 75 mg QD) was 0 (–) n (%). For the same molecule, the “Subjects with investigator-defined drug-related AEs” value (part 1, 75 mg QD) was 5 (55.6) n (%), the “Total with AEs” value (part 1, 75 mg QD) was 6 (66.7) n (%) and the Vision blurred (part 1, 75 mg QD) was 0 (–) n (%). The Dizziness (part 1, Total BI n = 45) was 7 (15.6) n (%), the Eye disorders (part 1, Total BI n = 45) was 7 (15.6) n (%) and the Fatigue (part 1, Total BI n = 45) was 1 (2.2) n (%). The Gastrointestinal disorders (part 1, Total BI n = 45) was 5 (11.1) n (%), the “General disorders and administration site conditions” value (part 1, Total BI n = 45) was 4 (8.9) n (%) and the Headache (part 1, Total BI n = 45) was 13 (28.9) n (%). The Infections and infestations (part 1, Total BI n = 45) was 5 (11.1) n (%), the Insomnia (part 1, Total BI n = 45) was 3 (6.7) n (%) and the “Musculoskeletal and connective tissue disorders” value (part 1, Total BI n = 45) was 3 (6.7) n (%). For the same molecule, the Nasopharyngitis (part 1, Total BI n = 45) was 3 (6.7) n (%), the Nervous system disorder (part 1, Total BI n = 45) was 17 (37.8) n (%) and the Ocular discomfort (part 1, Total BI n = 45) was 2 (4.4) n (%). For the same molecule, the Psychiatric disorders (part 1, Total BI n = 45) was 4 (8.9) n (%), the “Subjects with AEs leading” value (part 1, Total BI n = 45) was 0 (–) n (%) and the “Subjects with investigator-defined drug-related AEs” value (part 1, Total BI n = 45) was 27 (60.0) n (%). The “Total with AEs” value (part 1, Total BI n = 45) was 30 (66.7) n (%), the Vision blurred (part 1, Total BI n = 45) was 3 (6.7) n (%) and the Eye disorders (parts 1 and 2, BI n = 57) was 7 (12.3) n (%). For the same molecule, the Gastrointestinal disorders (parts 1 and 2, BI n = 57) was 5 (8.8) n (%), the “General disorders and administration site conditions” value (parts 1 and 2, BI n = 57) was 4 (7.0) n (%) and the Infections and infestations (parts 1 and 2, BI n = 57) was 6 (10.5) n (%). For the same molecule, the “Musculoskeletal and connective tissue disorders” value (parts 1 and 2, BI n = 57) was 3 (5.3) n (%), the Nervous system disorder (parts 1 and 2, BI n = 57) was 18 (31.6) n (%) and the Psychiatric disorders (parts 1 and 2, BI n = 57) was 4 (7.0) n (%). For the same molecule, the “Subjects with AEs leading” value (parts 1 and 2, BI n = 57) was 0 (–) n (%), the “Subjects with investigator-defined drug-related AEs” value (parts 1 and 2, BI n = 57) was 27 (47.4) n (%) and the “Total with AEs” value (parts 1 and 2, BI n = 57) was 32 (56.1) n (%).
